ASAP1 inh: inhibitors of human ASAP1 ArfGAP activity. Q9ULH1. ASAP1-stimulated ARF1 GTP hydrolysis, GDP FP detection. inhibition, % at 16.5 µM. 360,000 compounds, 0.19% hits. AID 624377; in the data active = inhibition above about 25%;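 note: 0% = vehicle with enzyme and substrate and 100% = no enzyme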
Target sequence (Q9ULH1 325-724 limits assumed): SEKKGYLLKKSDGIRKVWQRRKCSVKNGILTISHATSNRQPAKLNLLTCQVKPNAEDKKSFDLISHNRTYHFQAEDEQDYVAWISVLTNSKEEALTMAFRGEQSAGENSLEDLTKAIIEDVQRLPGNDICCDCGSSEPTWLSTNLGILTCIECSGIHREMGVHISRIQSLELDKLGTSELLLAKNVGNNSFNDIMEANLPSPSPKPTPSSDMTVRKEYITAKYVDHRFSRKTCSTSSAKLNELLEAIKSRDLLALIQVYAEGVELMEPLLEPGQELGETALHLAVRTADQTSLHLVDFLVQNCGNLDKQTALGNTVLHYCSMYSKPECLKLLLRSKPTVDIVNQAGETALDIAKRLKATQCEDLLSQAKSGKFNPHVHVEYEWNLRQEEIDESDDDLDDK
Rtt109 Vps75: C. albicans Rtt109 histone acetyltransferase inhibition. inhibition, % at 34.9 µM. purified Rtt109/Vps75, ThioGlo CoA-SH fluorescence, 4 h. 330,000 compounds, 0.16% hits. AID 540336. Q5AAJ8;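 active = inhibition of at least 50% in every replicate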
FGF22 binding: shifts melting point of recombinant human FGF22; AID 651658; 340,000 compounds, 1.5% hits; activity (Tm shift, normalised), % at 9.99 µM; Q9HCT0; recombinant FGF22 thermal shift, SYPRO orange fluorescence; percent of sucrose octasulfate shift, DMSO zero;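 active = mean Tm shift, scaled 0 neutral to 100 positive control, at about 1.3% or above, every replicate too, limit read from the data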
Target sequence (Q9HCT0 whole entry, looked up): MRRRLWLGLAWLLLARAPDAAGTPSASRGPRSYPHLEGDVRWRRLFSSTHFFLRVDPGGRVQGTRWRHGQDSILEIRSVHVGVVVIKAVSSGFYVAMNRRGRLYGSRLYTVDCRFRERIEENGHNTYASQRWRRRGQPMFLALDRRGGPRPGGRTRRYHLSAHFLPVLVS
ARFGAP1 inhibitor: rat ARFGAP1 inhibition; 360,000 compounds, 0.26% hits; Q62848; inhibition, % at 16.5 µM; Arfgap1-stimulated ARF1 GTP hydrolysis, GDP FP detection;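 active = inhibition above a per-plate limit, mean inhibition of low control wells plus 3 SD, cut at about 25% in these data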;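 note: 0% = DMSO wells with enzyme and 100% = wells lacking Arfgap1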
Target sequence (Q62848 1-136 limits assumed): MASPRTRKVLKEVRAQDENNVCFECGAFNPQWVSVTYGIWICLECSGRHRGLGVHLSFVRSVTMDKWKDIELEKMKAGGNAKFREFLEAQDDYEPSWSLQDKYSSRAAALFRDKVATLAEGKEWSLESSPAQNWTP
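Material – truncated rat Arfgap1 GAP domain · Buffer or medium – HEPES-based buffer, pH 7.5 · Reagent – human ARF1(Δ1-17)-GTP substrate · Dosing – 16.5 µM single point, 1.26% DMSO · Schedule – GTP hydrolysis reaction 2 h at 25 °C · Technique – GDP detection by fluorescence polarization · Benchmarks – No-Arfgap1 wells (100%) versus DMSO full-reaction wells (0%) · Repeats – single replicate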
Efflux pump inh: antifungal efflux pump inhibition, Nile Red retention; S. cerevisiae Candida pump triplex; 330,000 compounds, 0.44% hits; inhibition, % at 10 µM;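 active = plate passing quality check with inhibition over a set limit, or well fluorescence over plate mean plus 4 SD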;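 note: Nile Red retained in pooled yeast measured as flow cytometry median fluorescence; 0% = buffer negative control and 100% = Enniatin B positive control; higher means more Nile Red kept so more efflux inhibition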
Cmpd fluor yeast: compound fluorescence in yeast efflux pump counter-screen; shares compounds with Efflux pump inh; S. cerevisiae AD/pABC3, flow cytometry; fluorescence ratio to DMSO, % at 10 µM; 1,700 compounds, 4% hits;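 active = fluorescence ratio to DMSO above its plate's cutoff, the plate mean ratio plus 5 SD, cut at about 210% in these data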;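 note: unstained yeast with no Nile Red so the signal is compound autofluorescence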
CaMdr1 efflux inh: blocks the Candida albicans Mdr1 efflux pump in yeast | shares compounds with Efflux pump inh | S. cerevisiae AD/CaMDR1, Nile Red efflux, flow cytometry | inhibition, % at 10 µM | 1,700 compounds, 1% hits | AID 588518; in the data active = inhibition above about 26%;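 note: 0% = DMSO vehicle and 100% = reference inhibitor; higher means more Nile Red retained so more efflux inhibition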
Cdr2 pump inh: inhibitors of Candida albicans Cdr2 efflux pump; shares compounds with Efflux pump inh; S. cerevisiae AD/CaCDR2, Nile Red retention, flow cytometry; 1,700 compounds, 4% hits; Nile Red retention ratio vs DMSO, % at 10 µM; AID 588520; in the data active = Nile Red retention ratio vs DMSO above about 190%;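 note: higher ratio means more blocking of Cdr2 efflux of the dye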
Cdr1 pump inh: inhibitors of Candida albicans Cdr1 efflux pump; shares compounds with Efflux pump inh; AID 588522; inhibition, % at 10 µM; S. cerevisiae AD/CaCDR1, Nile Red efflux, flow cytometry; 1,700 compounds, 1% hits;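 active = inhibition above the screen-wide mean plus twice its standard deviation, cut at about 32% in these data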
Numbers without * were called inactive. Most compounds without a hit are left out; they make up all but 1.9% or so of the library.

Results for COc1ccc(NC(=O)CN2CCN(S(=O)(=O)c3cccs3)CC2)cc1Cl ?
ASAP1 inh: -11; Rtt109 Vps75: 7; FGF22 binding: 0; ARFGAP1 inhibitor: 9; Efflux pump inh: 0

What do the screens show for `Cc1ccc(C)c(NC(=O)CCC(=O)N/N=C/c2cc([N+](=O)[O-])ccc2O)c1`?
ASAP1 inh: 2; Rtt109 Vps75: 12; FGF22 binding: 0; ARFGAP1 inhibitor: -2; Efflux pump inh: 1.4*; Cmpd fluor yeast: 103; CaMdr1 efflux inh: 0; Cdr2 pump inh: 97; Cdr1 pump inh: 0

What do the screens show for `Cc1ccc(NC(=O)COc2ccc(N(C)S(=O)(=O)c3ccc(F)cc3)cc2)cc1`?
ASAP1 inh: 8; Rtt109 Vps75: 6; FGF22 binding: 0; ARFGAP1 inhibitor: -2; Efflux pump inh: 0.8*; Cmpd fluor yeast: 87; CaMdr1 efflux inh: 0; Cdr2 pump inh: 104; Cdr1 pump inh: 0

What do the screens show for `CC(=O)c1ccc(NC(=S)Nc2ccn(Cc3ccc(Br)cc3)n2)cc1`?
ASAP1 inh: 14; Rtt109 Vps75: 9; FGF22 binding: 0; ARFGAP1 inhibitor: 5; Efflux pump inh: 0

What do the screens show for `Cc1cnc(C(=O)NC2CC(C)(C)Cc3c2cnn3-c2ccccc2)cn1` (stereo unspecified)?
ASAP1 inh: -1; Rtt109 Vps75: 5; FGF22 binding: 0; ARFGAP1 inhibitor: -2; Efflux pump inh: 1; Cmpd fluor yeast: 98; CaMdr1 efflux inh: 0; Cdr2 pump inh: 107; Cdr1 pump inh: 0

Results for Cc1ccc(S(=O)(=O)N2CCN(c3nc4ccccc4nc3-n3nc(C)cc3C)CC2)cc1 ?
ASAP1 inh: 3; Rtt109 Vps75: -2; ARFGAP1 inhibitor: 7; Efflux pump inh: 0

Results for CCN1/C(=C2/OC(=S)N(C)C2=O)Sc2ccccc21 ?
ASAP1 inh: -1; Rtt109 Vps75: 9; ARFGAP1 inhibitor: 3

Results for Cc1ccc(S(=O)(=O)N(C)C[C@H]2Oc3cc(-c4cccc(F)c4)ccc3S(=O)(=O)N([C@@H](C)CO)C[C@@H]2C)cc1 ?
FGF22 binding: 0

How did CCOc1cc2[nH]c(=S)n(CCC(=O)NCc3ccc(OC)cc3)c(=O)c2cc1OCC do in these assays?
ASAP1 inh: -1; Rtt109 Vps75: -2; ARFGAP1 inhibitor: -8; Efflux pump inh: 0.4*; Cmpd fluor yeast: 102; CaMdr1 efflux inh: 0; Cdr2 pump inh: 127; Cdr1 pump inh: 0

What do the screens show for `Cc1ccc(NC(=O)COC(=O)c2cc(Cl)ccc2Cl)c(Br)c1`?
ASAP1 inh: 1; Rtt109 Vps75: 4; ARFGAP1 inhibitor: -3; Efflux pump inh: 1.3*; Cmpd fluor yeast: 97; CaMdr1 efflux inh: 0; Cdr2 pump inh: 87; Cdr1 pump inh: 0

How did N#C/C(=C/c1ccc(CNC(=O)C(=O)Nc2cc(Cl)cc(Cl)c2)o1)C(=O)NCc1cccnc1 do in these assays?
ASAP1 inh: 3; Rtt109 Vps75: -4; FGF22 binding: 0; ARFGAP1 inhibitor: 2; Efflux pump inh: 8.2*; Cmpd fluor yeast: 105; CaMdr1 efflux inh: 0; Cdr2 pump inh: 110; Cdr1 pump inh: 0

What do the screens show for `COCC(C)NC(=O)CCc1nnc(C2(c3ccc(Cl)cc3)CCC2)o1` (stereo unspecified)?
ASAP1 inh: -10; Rtt109 Vps75: 0; ARFGAP1 inhibitor: 5; Efflux pump inh: 0

How did COc1cc(CN(CC2CCCO2)C(=O)c2cccs2)cc(OC)c1OC (stereo unspecified) do in these assays?
ASAP1 inh: -6; Rtt109 Vps75: 2; FGF22 binding: 0; ARFGAP1 inhibitor: -4; Efflux pump inh: 0

What do the screens show for `CC(C)CC(=O)Nc1ccc2c(c1)OCO2`?
ASAP1 inh: -5; Rtt109 Vps75: -5; FGF22 binding: 0; ARFGAP1 inhibitor: -1; Efflux pump inh: 0

How did CC(=O)c1cc(-c2ccccc2)n(CCC(=O)NC2CCCCC2)c1C do in these assays?
ASAP1 inh: -6; Rtt109 Vps75: -6; ARFGAP1 inhibitor: 4; Efflux pump inh: 0

What do the screens show for `CCOC(=O)c1sc2nc3c(SCC(=O)O)cc(C(=O)c4ccccc4O)cn3c(=O)c2c1C`?
ASAP1 inh: -7; Rtt109 Vps75: 4; FGF22 binding: 0; ARFGAP1 inhibitor: 5; Efflux pump inh: 1.5*; Cmpd fluor yeast: 100; CaMdr1 efflux inh: 0; Cdr2 pump inh: 101; Cdr1 pump inh: 0

What do the screens show for `Cn1cc(S(=O)(=O)N2CCOCC2)cc1C(=O)Nc1ccc(Cl)cc1`?
ASAP1 inh: 1; Rtt109 Vps75: -5; FGF22 binding: 0; ARFGAP1 inhibitor: -12; Efflux pump inh: 0

Results for CCCCCCCCCCCCN1[C@@H](CC(=O)O)c2cc(C(F)(F)F)ccc2S1(=O)=O ?
ASAP1 inh: -3; Rtt109 Vps75: inconclusive; FGF22 binding: 0; ARFGAP1 inhibitor: -17; Efflux pump inh: 0

What do the screens show for `COCCCN1C(=O)C(O)=C(C(=O)c2ccc(C)o2)C1c1cccc(Br)c1` (stereo unspecified)?
ASAP1 inh: 5; Rtt109 Vps75: 10; ARFGAP1 inhibitor: 11; Efflux pump inh: 0

What do the screens show for `CCOC(=O)c1coc(CNC(=O)c2c(C)oc3c2CCCC3)c1`?
ASAP1 inh: -4; Rtt109 Vps75: 3; ARFGAP1 inhibitor: -8; Efflux pump inh: 0

What do the screens show for `Cc1ccc(OCC(=O)NNC(=O)CSc2ncc(C#N)c(N)n2)cc1`?
ASAP1 inh: 7; Rtt109 Vps75: -5; ARFGAP1 inhibitor: 3; Efflux pump inh: 18*; Cmpd fluor yeast: 103; CaMdr1 efflux inh: 0; Cdr2 pump inh: 94; Cdr1 pump inh: 0

Results for CCc1nc2c(nnn2Cc2ccc(F)cc2)c(=O)[nH]1 ?
ASAP1 inh: -2; Rtt109 Vps75: -14; ARFGAP1 inhibitor: -14; Efflux pump inh: 0

How did Nc1ccc2nc(-c3ccccc3)[nH]c2c1 do in these assays?
ASAP1 inh: -1; Rtt109 Vps75: 1; ARFGAP1 inhibitor: 9; Efflux pump inh: 0

How did Cc1ccsc1/C=N\NC(=O)c1n[nH]c2c1CCC2 do in these assays?
ASAP1 inh: 4; Rtt109 Vps75: 1; ARFGAP1 inhibitor: 11; Efflux pump inh: 11*; Cmpd fluor yeast: 87; CaMdr1 efflux inh: 0; Cdr2 pump inh: 94; Cdr1 pump inh: 0
